Assay outcomes (PubChem BioAssay)
Rad51 HR inh: blocks human Rad51 in homologous recombination; Q06609; hRad51 DNA strand exchange, fluorescence dequenching; inhibition, % at 10 µM; hit rate 0.085% among 200,000; AID 1385;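 active = inhibition above 40% at the single screening dose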
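Assay system: Human Rad51 nucleoprotein filaments preassembled on unlabelled ssDNA | Reagent: Donor/quencher-labelled 47-bp dsDNA substrate | Doses: One concentration, 10 µM final | Times: 37 °C 15-min filament assembly, 30-min compound preincubation, 15-min exchange | Technique: Fluorescein emission 520 nm, excitation 485 nm | Benchmarks: Plate control and blank wells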
CHOP inhibitor: inhibitors of CHOP induction in ER stress response; CHO-K1 CHOP-promoter luciferase, tunicamycin-induced, 15-18 h; inhibition, % at 10 µM; hit rate 3.8% among 220,000;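 active = compounds that reduced the stress-induced luciferase reporter signal by more than about 70% of percent inhibition, limit read from the data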
PKD1 inh: blocks activity of human protein kinase D1; AID 797; Q15139; PKD1 kinase fluorescence polarization assay; hit rate 0.056% among 200,000; inhibition, % (no concentration beside the values)
Target sequence (Q15139 whole entry, looked up): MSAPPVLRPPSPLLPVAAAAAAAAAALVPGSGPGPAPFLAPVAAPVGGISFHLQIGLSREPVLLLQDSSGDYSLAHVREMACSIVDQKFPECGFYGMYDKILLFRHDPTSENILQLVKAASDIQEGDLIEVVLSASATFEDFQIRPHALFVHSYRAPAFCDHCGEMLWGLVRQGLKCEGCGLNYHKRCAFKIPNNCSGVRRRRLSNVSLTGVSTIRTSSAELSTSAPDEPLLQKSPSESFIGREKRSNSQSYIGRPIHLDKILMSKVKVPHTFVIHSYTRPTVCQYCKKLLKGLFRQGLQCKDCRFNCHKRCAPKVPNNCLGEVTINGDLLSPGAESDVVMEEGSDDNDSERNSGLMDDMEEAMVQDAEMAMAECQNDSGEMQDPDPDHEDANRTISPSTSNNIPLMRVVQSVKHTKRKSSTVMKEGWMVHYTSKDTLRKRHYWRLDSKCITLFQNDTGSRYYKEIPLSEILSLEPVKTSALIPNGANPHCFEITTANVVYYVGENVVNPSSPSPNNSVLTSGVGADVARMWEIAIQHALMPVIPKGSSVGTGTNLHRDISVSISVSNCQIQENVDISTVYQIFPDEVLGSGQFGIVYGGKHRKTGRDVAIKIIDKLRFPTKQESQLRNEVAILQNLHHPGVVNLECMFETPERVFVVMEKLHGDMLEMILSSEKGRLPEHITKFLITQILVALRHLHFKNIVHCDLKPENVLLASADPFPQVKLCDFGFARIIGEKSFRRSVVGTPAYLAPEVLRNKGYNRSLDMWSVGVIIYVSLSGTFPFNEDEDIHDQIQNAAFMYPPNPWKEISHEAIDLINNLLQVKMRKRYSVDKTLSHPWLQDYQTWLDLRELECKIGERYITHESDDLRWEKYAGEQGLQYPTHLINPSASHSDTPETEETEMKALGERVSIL
Arbovirus inh: blocks arbovirus infection; arbovirus infection cell-based antiviral screen; inhibition, % at 10 µM; hit rate 0.37% among 200,000; AID 1251; in the data active = inhibition above about 30%
Wee1 degr inh: human Wee1 degradation inhibition, primary screen. hit rate 1.2% among 220,000. HeLa Luc-Wee1K328M stability, luciferase luminescence; 100% = proteasome inhibitor MG132 effect. reporter increase, % at 5 µM. P30291;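 active = activation above the mean of all tested compounds plus 3 SD, set per screening run, cut at about 8.8% in these data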;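 note: cells exposed to compound for 20 h before luminescence read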
L major viab: inhibitors of Leishmania major promastigote growth. Leishmania major promastigotes, resazurin fluorescence viability. inhibition, % at 10 µM. hit rate 9% among 200,000. AID 1063;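 note: promastigotes grown with compound for 44 hours at 28 °C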
CHOP inh conf: confirmation of CHOP induction inhibitors; shares compounds with CHOP inhibitor; CHO-CHOP promoter luciferase reporter, tunicamycin-induced, luminescence; inhibition, % at 10 µM; hit rate 45% among 2,100;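 active = mean of three repeat readings of reporter signal inhibition above a set limit, cut at about 70% in these data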
Hits are given with their value. Hits are enriched below; roughly 12% of the tested compounds scored in any of these assays. Cut-off read from the data, not from the text of the source, unless noted: active = inhibition above about 50%; inactive = the rest.

`CCOc1ccc(/C=N/NC(=O)c2cc(-c3ccco3)nc3ccccc23)cc1` gave Rad51 HR inh inactive, CHOP inhibitor 104.3, PKD1 inh inactive, Arbovirus inh inactive, Wee1 degr inh inactive, L major viab inactive and CHOP inh conf 94.6.
Screening O=S(=O)(Nc1c(S(=O)(=O)c2ccccc2)c2nc3ccccc3nc2n1C1CCCCC1)c1ccccc1 returned Rad51 HR inh inactive, CHOP inhibitor 106, PKD1 inh inactive, Arbovirus inh inactive, Wee1 degr inh inactive, L major viab inactive and CHOP inh conf inactive.
CCN(CC)CCN(Cc1cc2ccc(C)cc2[nH]c1=O)C(=S)Nc1ccccc1C(=O)OC was read as Rad51 HR inh inactive, CHOP inhibitor inactive, PKD1 inh inactive, Arbovirus inh inactive, Wee1 degr inh inactive and L major viab inactive.
`CCCCc1ccc(NC(=O)c2cnccn2)cc1` gave Rad51 HR inh inactive, CHOP inhibitor inactive, PKD1 inh inactive, Arbovirus inh inactive, Wee1 degr inh inactive and L major viab inactive.
O=C(Nc1nc2c(s1)CCCC2)c1cc(-c2ccc3c(c2)OCO3)nc2ccccc12 was read as Rad51 HR inh inactive, CHOP inhibitor inactive, PKD1 inh inactive, Arbovirus inh inactive, Wee1 degr inh inactive and L major viab inactive.
Screening Cc1cc(C)cc(N2C(=O)CC(Sc3nnnn3-c3ccccc3)C2=O)c1 (stereo unspecified) returned Rad51 HR inh 108.6, CHOP inhibitor 101.7, PKD1 inh inactive, Arbovirus inh inactive, Wee1 degr inh inactive, L major viab inactive and CHOP inh conf inactive.
`N#CC1=C(N)Oc2n[nH]c(-c3cccs3)c2C1C1CCCCC1` (stereo unspecified) gave Rad51 HR inh inactive, CHOP inhibitor 103.8, PKD1 inh inactive, Arbovirus inh inactive, Wee1 degr inh inactive, L major viab inactive and CHOP inh conf inactive.
`Cc1ccnc(NC(=O)CCC(=O)N(CC(=O)NC2CCCCC2)C2CCCC2)c1` gave Rad51 HR inh inactive, CHOP inhibitor inactive and Wee1 degr inh inactive.
Screening O=C(O)CC1CCCc2ccccc2C1O (stereo unspecified) returned CHOP inhibitor inactive.
`Cc1ccc2nc(NC(=O)C3CCN(S(=O)(=O)c4cc([N+](=O)[O-])ccc4Cl)CC3)sc2c1` gave Rad51 HR inh inactive, CHOP inhibitor 96.9, PKD1 inh inactive, Arbovirus inh inactive, Wee1 degr inh inactive, L major viab 99.2 and CHOP inh conf 88.9.
`CC(C)C(=O)Nc1ccc(-c2nc3ccccc3c(=O)o2)cc1` gave CHOP inhibitor inactive, PKD1 inh inactive, Arbovirus inh inactive, Wee1 degr inh inactive and L major viab inactive.
CC(C)CCNC(=O)Cc1csc(-c2ccccc2)n1 was read as Rad51 HR inh inactive, CHOP inhibitor inactive, PKD1 inh inactive, Arbovirus inh inactive, Wee1 degr inh inactive and L major viab inactive.
O=[N+]([O-])c1cccc(-c2csc(N/N=C/c3cccc(O)c3)n2)c1 was read as Rad51 HR inh inactive, CHOP inhibitor 106.4, PKD1 inh inactive, Arbovirus inh inactive, Wee1 degr inh inactive, L major viab 98.3 and CHOP inh conf inactive.
`O=C(C[n+]1cn(C(F)F)c2ccccc21)c1ccc(Br)cc1` gave Rad51 HR inh inactive, CHOP inhibitor 100.6, PKD1 inh inactive, Arbovirus inh inactive, Wee1 degr inh inactive, L major viab inactive and CHOP inh conf inactive.
For O=C(Cn1c2c(sc1=O)C1c3ccccc3OCC1CS2)Nc1ccc(Cl)c(Cl)c1 (stereo unspecified) the results were Rad51 HR inh inactive, CHOP inhibitor 99.4, PKD1 inh inactive, Arbovirus inh inactive, Wee1 degr inh inactive, L major viab 95.7 and CHOP inh conf inactive.
Screening CN(Cc1ccccc1)C(=O)C(C(=O)c1ccc(F)cc1)n1cc(Cl)ccc1=O (stereo unspecified) returned Rad51 HR inh inactive, CHOP inhibitor inactive, PKD1 inh inactive, Arbovirus inh inactive, Wee1 degr inh inactive and L major viab inactive.
For CCOC(=O)c1sc(NC(=O)c2cc3ccccc3o2)nc1C the results were Rad51 HR inh inactive, CHOP inhibitor inactive, PKD1 inh inactive, Arbovirus inh inactive, Wee1 degr inh inactive and L major viab inactive.
Screening Cc1ccc(-c2nc(N/N=C/c3cccnc3)c3ccccc3n2)cc1 returned Rad51 HR inh inactive, CHOP inhibitor inactive, PKD1 inh inactive, Arbovirus inh inactive, Wee1 degr inh inactive and L major viab inactive.
Screening Cc1ccc(Cn2nc(C)c(NC(=O)c3cc(-c4ccc5c(c4)OCO5)on3)c2C)cc1 returned Rad51 HR inh inactive, CHOP inhibitor 105.9, PKD1 inh inactive, Arbovirus inh inactive, Wee1 degr inh inactive, L major viab inactive and CHOP inh conf inactive.
For O=C(Oc1ccc(O)cc1)C12CC3CC(CC(C3)C1)C2 the results were Rad51 HR inh inactive, CHOP inhibitor 106, PKD1 inh inactive, Arbovirus inh inactive, Wee1 degr inh inactive, L major viab inactive and CHOP inh conf 116.
For O=C(CSc1nnc2ccc(-c3ccc(F)cc3)nn12)N1CCCC1 the results were Rad51 HR inh inactive, CHOP inhibitor inactive, PKD1 inh inactive, Arbovirus inh inactive, Wee1 degr inh inactive and L major viab inactive.
Screening CCc1nc(N=Nc2c(O)[nH]c3ccccc23)c2c3c(sc2n1)CCC3 returned Rad51 HR inh inactive, CHOP inhibitor 100.8, PKD1 inh inactive, Arbovirus inh inactive, Wee1 degr inh inactive, L major viab 82.5 and CHOP inh conf inactive.
CCOCCn1cnc2sc(C(=O)Nc3nc(C)c(C(=O)OCC)s3)c(C)c2c1=O was read as Rad51 HR inh inactive, PKD1 inh inactive, Wee1 degr inh inactive and L major viab inactive.
O=C(Nc1ccccc1)Nc1nc(-c2ccc(F)cc2)cs1 was read as Rad51 HR inh inactive, CHOP inhibitor 106, PKD1 inh inactive, Arbovirus inh inactive, Wee1 degr inh inactive, L major viab inactive and CHOP inh conf inactive.
For Cc1cccc(OC(=O)Cn2c(C(F)(F)F)nc3ccccc32)c1 the results were CHOP inhibitor inactive, PKD1 inh inactive, Arbovirus inh inactive, Wee1 degr inh inactive and L major viab inactive.
For CC(=O)Nc1ccc(NC(=O)CSc2nnc(C)c(=O)[nH]2)cc1 the results were Rad51 HR inh inactive, CHOP inhibitor inactive, PKD1 inh inactive, Arbovirus inh inactive, Wee1 degr inh inactive and L major viab inactive.
`O=C(Nc1ccc(F)cc1)c1sccc1SCc1cccc(C(F)(F)F)c1` gave Rad51 HR inh inactive, CHOP inhibitor inactive, PKD1 inh inactive, Arbovirus inh inactive, Wee1 degr inh inactive and L major viab inactive.
Screening CC(=O)Nc1ccccc1OCc1cnc(Cl)s1 returned Rad51 HR inh inactive, CHOP inhibitor inactive, PKD1 inh inactive, Arbovirus inh inactive, Wee1 degr inh inactive and L major viab inactive.
